# Results from ChEMBL document CHEMBL1142378, “Characterization and crystal structure of Escherichia coli KDPGal aldolase” (Bioorg Med Chem, 2008).
# T1: 2-dehydro-3-deoxy-6-phosphogalactonate aldolase (Escherichia coli (strain K12)), Q6BF16 [V154T]
# T1 sequence (whole entry): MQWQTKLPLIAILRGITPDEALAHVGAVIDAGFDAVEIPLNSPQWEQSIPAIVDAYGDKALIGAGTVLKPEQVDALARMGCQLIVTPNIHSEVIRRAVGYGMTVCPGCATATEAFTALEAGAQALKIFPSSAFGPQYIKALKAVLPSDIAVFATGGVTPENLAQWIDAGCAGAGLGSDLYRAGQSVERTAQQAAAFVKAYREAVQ
# T2: 2-dehydro-3-deoxy-6-phosphogalactonate aldolase (Escherichia coli (strain K12)), Q6BF16 [V154A]
# T2 sequence (whole entry): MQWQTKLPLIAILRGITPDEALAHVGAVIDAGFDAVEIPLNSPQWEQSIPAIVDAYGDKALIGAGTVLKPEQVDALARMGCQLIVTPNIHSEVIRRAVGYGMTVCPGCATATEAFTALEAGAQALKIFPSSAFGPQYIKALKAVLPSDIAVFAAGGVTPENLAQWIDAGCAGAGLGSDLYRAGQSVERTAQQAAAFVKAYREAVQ
# T3: KHG/KDPG aldolase (Escherichia coli (strain K12)), P0A955 [T161A]
# T3 sequence (whole entry): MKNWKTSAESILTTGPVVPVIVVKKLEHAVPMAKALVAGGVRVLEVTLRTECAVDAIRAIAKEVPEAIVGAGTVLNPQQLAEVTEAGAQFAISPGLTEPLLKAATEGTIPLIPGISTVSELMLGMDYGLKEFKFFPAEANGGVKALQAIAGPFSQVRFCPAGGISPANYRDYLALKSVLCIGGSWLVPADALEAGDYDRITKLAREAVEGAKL
# T4: KHG/KDPG aldolase (Escherichia coli (strain K12)), P0A955 [T161V]
# T4 sequence (whole entry): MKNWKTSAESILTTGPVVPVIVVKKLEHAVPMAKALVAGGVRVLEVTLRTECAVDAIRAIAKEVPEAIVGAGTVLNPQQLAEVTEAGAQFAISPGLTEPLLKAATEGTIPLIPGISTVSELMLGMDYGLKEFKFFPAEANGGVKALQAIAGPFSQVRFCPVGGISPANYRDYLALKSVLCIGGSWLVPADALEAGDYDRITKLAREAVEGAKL
# B1: 2-dehydro-3-deoxy-6-phosphogalactonate aldolase (Escherichia coli (strain K12)), Q6BF16 V154T (protein)
# chain: MQWQTKLPLIAILRGITPDEALAHVGAVIDAGFDAVEIPLNSPQWEQSIPAIVDAYGDKALIGAGTVLKPEQVDALARMGCQLIVTPNIHSEVIRRAVGYGMTVCPGCATATEAFTALEAGAQALKIFPSSAFGPQYIKALKAVLPSDIAVFATGGVTPENLAQWIDAGCAGAGLGSDLYRAGQSVERTAQQAAAFVKAYREAVQ
# B2: 2-dehydro-3-deoxy-6-phosphogalactonate aldolase (Escherichia coli (strain K12)), Q6BF16 V154A (protein)
# chain: MQWQTKLPLIAILRGITPDEALAHVGAVIDAGFDAVEIPLNSPQWEQSIPAIVDAYGDKALIGAGTVLKPEQVDALARMGCQLIVTPNIHSEVIRRAVGYGMTVCPGCATATEAFTALEAGAQALKIFPSSAFGPQYIKALKAVLPSDIAVFAAGGVTPENLAQWIDAGCAGAGLGSDLYRAGQSVERTAQQAAAFVKAYREAVQ
# Columns and labels:
# Escherichia coli [1] = assay: Ratio of kcat to Km for Escherichia coli KDPGal aldolase
# In short: (§1)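 The enzyme started a coupled L-lactate dehydrogenase assay in 20 mM HEPES pH 7.0 with 0.42 mM NADH, KDPGal at 0.2×–5× KM and 105 U LDH. The A340 decrease was followed for 5 min. Initial slopes were fitted to Michaelis–Menten.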
# [2] = tested on: T1, 2-dehydro-3-deoxy-6-phosphogalactonate aldolase (Escherichia coli (strain K12)), Q6BF16 [V154T]; assay: Ratio of kcat to Km for Escherichia coli KDPGal aldolase V154T mutant
# In short: (§2)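 V154A or V154T KDPGal aldolase was made by Quikchange and expressed in DF71 (eda–) cells, with 1 mM IPTG induction at 25 °C for 16 h. It was nickel-affinity purified. Retro-aldol cleavage of KDPGal (0.2×–5× KM) was coupled to L-lactate dehydrogenase (105 U) in 20 mM HEPES pH 7.0 with 0.42 mM NADH. Aldolase was added last, and A340 loss was read over 5 min. Kinetic constants came from Michaelis–Menten fits of initial rates.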
# Escherichia coli [3] = assay: Activity of Escherichia coli KDPGal aldolase; in short: as §1
# Escherichia coli [4] = assay: Ratio of kcat to Km of Escherichia coli KDPG aldolase
# In short: (§3)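 Wild-type KDPG aldolase activity toward KDPG (0.2×–5× KM) was read through a coupled L-lactate dehydrogenase system: 20 mM HEPES pH 7.0, 0.42 mM NADH, 105 U LDH. Aldolase was added to start the reaction, NADH loss was followed at 340 nm for 5 min, and Michaelis–Menten fits gave the parameters.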
# [5] = tested on: T2, 2-dehydro-3-deoxy-6-phosphogalactonate aldolase (Escherichia coli (strain K12)), Q6BF16 [V154A]; assay: Ratio of kcat to Km for Escherichia coli KDPGal aldolase V154A mutant; in short: as §2
# Escherichia coli [6] = assay: Activity of Escherichia coli KDPG aldolase; in short: as §3
# [7] = tested on: T3, KHG/KDPG aldolase (Escherichia coli (strain K12)), P0A955 [T161A]; assay: Ratio of kcat to Km of Escherichia coli KDPG aldolase T161A mutant
# In short: (§4)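 KDPG aldolase T161A or T161V mutants were expressed from the pET plasmid in DF71 (eda–) cells, induced with 1 mM IPTG at 25 °C for 16 h, and purified on nickel resin. Assays used 20 mM HEPES pH 7.0, 0.42 mM NADH, KDPG at 0.2×–5× KM and 105 U rabbit-muscle L-lactate dehydrogenase, started with enzyme. A340 was monitored for 5 min, and initial velocities were fitted to Michaelis–Menten.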
# [8] = tested on: T4, KHG/KDPG aldolase (Escherichia coli (strain K12)), P0A955 [T161V]; assay: Ratio of kcat to Km of Escherichia coli KDPG aldolase T161V mutant; in short: as §4
# [9] = substrate: O=C(O)C(=O)C[C@H](O)[C@@H](O)COP(=O)(O)O; assay: (§5) Activity of Escherichia coli KDPGal aldolase V154T mutant; in short: as §2
# [10] = substrate: O=C(O)C(=O)C[C@H](O)[C@H](O)COP(=O)(O)O; assay: as §5; in short: as §2
# [11] = substrate: O=C(O)C(=O)C[C@H](O)[C@@H](O)COP(=O)(O)O; assay: (§6) Activity of Escherichia coli KDPGal aldolase V154A mutant; in short: as §2
# [12] = substrate: O=C(O)C(=O)C[C@H](O)[C@H](O)COP(=O)(O)O; assay: as §6; in short: as §2
Molecule,Ratio (Escherichia coli [1]) [mM⁻¹ s⁻¹],Ratio [2] [mM⁻¹ s⁻¹],Km (Escherichia coli [3]) [µM],kcat (Escherichia coli [3]) [s⁻¹],Ratio (Escherichia coli [4]) [mM⁻¹ s⁻¹],Ratio [5] [mM⁻¹ s⁻¹],Km (Escherichia coli [6]) [µM],kcat (Escherichia coli [6]) [s⁻¹],Ratio [7] [mM⁻¹ s⁻¹],Ratio [8] [mM⁻¹ s⁻¹],Km [9] [µM],kcat [9] [s⁻¹],Km [10] [µM],kcat [10] [s⁻¹],Km [11] [µM],kcat [11] [s⁻¹],Km [12] [µM],kcat [12] [s⁻¹]
O=C(O)C(=O)C[C@H](O)[C@H](O)COP(=O)(O)O,1.1,0.1,1300,1.4,800,0.02,100,80,58,0.07,–,–,–,–,–,–,–,–
O=C(O)C(=O)C[C@H](O)[C@@H](O)COP(=O)(O)O,19,0.7,200,3.8,2.8,1.3,600,1.7,5,0.1,–,–,–,–,–,–,–,–
B1,–,–,–,–,–,–,–,–,–,–,300,0.2,90,0.01,–,–,–,–
B2,–,–,–,–,–,–,–,–,–,–,–,–,–,–,400,0.5,300,0.007
